The source of these data is ChEMBL document CHEMBL2385018, “Microwave assisted synthesis, cholinesterase enzymes inhibitory activities and molecular docking studies of new pyridopyrimidine derivatives” (Bioorg Med Chem, 2013).

Test [1] is described as follows: Selectivity ratio of IC50 for electric eel AChE to IC50 for equine serum BuChE.
The next test deals with Acetylcholinesterase (Electrophorus electricus, UniProt O42275). Kind of test: Inhibition of electric eel AChE using […] as substrate incubated for 15 mins prior to substrate addition measured after 30 mins by Ellman's method. Background: In Ellman's method for cholinesterases, released thiocholine reacts with DTNB.
Sequence of Acetylcholinesterase (O42275 whole entry): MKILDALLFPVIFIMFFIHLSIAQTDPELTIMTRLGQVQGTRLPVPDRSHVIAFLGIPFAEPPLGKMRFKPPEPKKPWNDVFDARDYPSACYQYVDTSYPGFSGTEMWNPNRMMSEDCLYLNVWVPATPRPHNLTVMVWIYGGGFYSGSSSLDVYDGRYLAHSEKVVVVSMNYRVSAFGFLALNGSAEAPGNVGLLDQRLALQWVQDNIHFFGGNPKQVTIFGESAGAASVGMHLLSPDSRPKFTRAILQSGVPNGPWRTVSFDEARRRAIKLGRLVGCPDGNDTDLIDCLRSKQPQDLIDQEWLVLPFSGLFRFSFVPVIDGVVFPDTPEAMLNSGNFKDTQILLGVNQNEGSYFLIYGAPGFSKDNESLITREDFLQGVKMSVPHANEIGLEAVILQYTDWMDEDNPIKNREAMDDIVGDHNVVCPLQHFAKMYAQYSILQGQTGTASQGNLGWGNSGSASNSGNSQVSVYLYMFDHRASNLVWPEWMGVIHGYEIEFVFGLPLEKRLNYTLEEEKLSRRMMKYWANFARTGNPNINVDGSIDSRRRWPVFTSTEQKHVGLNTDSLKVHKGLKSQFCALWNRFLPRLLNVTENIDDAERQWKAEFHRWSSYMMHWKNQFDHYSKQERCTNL
Test [2] is described as follows: Selectivity ratio of IC50 for equine serum BuChE to IC50 for electric eel AChE.
The target of test [3] is Cholinesterase (Equus caballus) (UniProt P81908). Kind of test: Selectivity ratio of Galanthamine IC50 to compound IC50 for equine BChE.
Sequence of Cholinesterase (Equus caballus) (P81908 whole entry): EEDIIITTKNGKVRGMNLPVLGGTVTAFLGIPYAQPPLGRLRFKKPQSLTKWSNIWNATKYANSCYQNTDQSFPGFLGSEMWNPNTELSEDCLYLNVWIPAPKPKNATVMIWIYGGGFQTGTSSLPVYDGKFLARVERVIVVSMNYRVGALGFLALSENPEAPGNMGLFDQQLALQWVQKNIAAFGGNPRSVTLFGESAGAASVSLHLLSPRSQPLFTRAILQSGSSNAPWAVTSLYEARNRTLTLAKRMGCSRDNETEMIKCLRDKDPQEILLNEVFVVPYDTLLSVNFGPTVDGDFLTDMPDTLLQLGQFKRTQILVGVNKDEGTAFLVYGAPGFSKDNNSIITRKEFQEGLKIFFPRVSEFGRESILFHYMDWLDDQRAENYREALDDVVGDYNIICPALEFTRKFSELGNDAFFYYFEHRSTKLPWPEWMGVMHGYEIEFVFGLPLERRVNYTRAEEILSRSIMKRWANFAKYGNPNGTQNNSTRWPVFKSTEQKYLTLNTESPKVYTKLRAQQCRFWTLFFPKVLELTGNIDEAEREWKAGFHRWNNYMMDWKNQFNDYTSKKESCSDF
The target of another test is Cholinesterase (Equus caballus, UniProt P81908). Kind of test: Inhibition of equine serum BuChE using S-butyrylthiocholine chloride as substrate incubated for 15 mins prior to substrate addition measured after 30 mins by Ellman's method. The method, boiled down:
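Modified Ellman method in 0.1 M sodium phosphate buffer, pH 8. Samples were dissolved in DMSO (1 mg/mL stock; 1% DMSO final). Equine serum BChE was preincubated with sample for 15 min at 25 °C. DTNB (10 mM stock) and S-butyrylthiocholine chloride were then added, and absorbance was read at 412 nm after 30 min. Triplicate, blank-corrected, % inhibition versus control.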

Sequence of Cholinesterase (P81908 whole entry): as above

With `Cc1ccccc1/C=C1\CNCC2=C1NC(=O)NC2c1ccccc1C` (stereo not given), the figures for the Ratio IC50 in test [1], in test [2] and in test [3] were 7.74, 0.13 and 2, respectively. Further, the IC50 (usually the concentration at which inhibition is half-maximal) at Acetylcholinesterase amounted to 40.4 µM; at Cholinesterase, 5.22 µM.
The like results for `O=C1NC2=C(CNC/C2=C\c2ccccc2F)C(c2ccccc2F)N1` (stereo not given) were, in that order, 5.61, 0.18, 2, 18.6 µM and 3.31 µM.
The like results for `O=C1NC2=C(CNC/C2=C\c2ccc(F)cc2)C(c2ccc(F)cc2)N1` (stereo not given) were, in that order, 2.34, 0.43, 2, 44.2 µM and 18.9 µM.
For the molecule `Fc1ccc(/C=C2\CNCC3=C2NC(=S)NC3c2ccc(F)cc2)cc1` (stereo not given), the Ratio IC50 was 1.29 in test [1], 0.77 in test [2] and 2 in test [3]. Moreover, the IC50 against Acetylcholinesterase came out at 37.2 µM; against Cholinesterase it was 28.8 µM.
`O=C1NC2=C(CNC/C2=C\c2cccc([N+](=O)[O-])c2)C(c2cccc([N+](=O)[O-])c2)N1` (stereo not given): the Ratio IC50 came out at 2.73 in test [1], 0.37 in test [2] and 2 in test [3]. The values for the IC50 at Acetylcholinesterase and against Cholinesterase were 28.3 µM and 10.3 µM, respectively.
The like results for `COc1ccccc1/C=C1\CNCC2=C1NC(=S)NC2c1ccccc1OC` (stereo not given) were, in that order, 0.67, 1.47, 16, 0.8 µM and 1.18 µM.
The like results for `Cc1ccc(/C=C2\CNCC3=C2NC(=S)NC3c2ccc(C)cc2)cc1` (stereo not given) were, in that order, 5.95, 0.17, 2, 37.5 µM and 6.27 µM.
The like results for `S=C1NC2=C(CNC/C2=C\c2cccc3ccccc23)C(c2cccc3ccccc23)N1` (stereo not given) were, in that order, 0.25, 4.07, 2, 1.37 µM and 5.58 µM.
As to `S=C1NC2=C(CNC/C2=C\c2ccccc2)C(c2ccccc2)N1` (stereo not given), the values for the Ratio IC50 in test [1], in test [2] and in test [3] were 5.09, 0.2 and 2, respectively. The results for the IC50 at Acetylcholinesterase and at Cholinesterase were 19.3 µM and 3.78 µM, respectively.
Taken in the same sequence, the figures for `COc1ccccc1/C=C1\CNCC2=C1NC(=O)NC2c1ccccc1OC` (stereo not given) were 3.75, 0.27, 2, 40.2 µM and 10.7 µM.
Taken in the same sequence, the figures for `O=[N+]([O-])c1cccc(/C=C2\CNCC3=C2NC(=S)NC3c2cccc([N+](=O)[O-])c2)c1` (stereo not given) were 4.25, 0.24, 2, 34.3 µM and 8.09 µM.
`Cc1ccccc1/C=C1\CNCC2=C1NC(=S)NC2c1ccccc1C` (stereo not given): the results for the Ratio IC50 in test [1], in test [2] and in test [3] were 12.9, 0.08 and 2, respectively. Moreover, the IC50 on Acetylcholinesterase came to 39.7 µM; on Cholinesterase, 3.07 µM.
`Cc1ccc(/C=C2\CNCC3=C2NC(=O)NC3c2ccc(C)cc2)cc1` (stereo not given): the Ratio IC50 in test [1] was 6.56; in test [2] it was 0.15; in test [3], 2. In addition, the 50% inhibitory concentration (IC50) on Acetylcholinesterase came out at 46.5 µM; at Cholinesterase, 7.09 µM.
On to `O=C1NC2=C(CNC/C2=C\c2ccccc2Cl)C(c2ccccc2Cl)N1` (stereo not given), for which the Ratio IC50 turned out to be 9.57 in test [1], 0.1 in test [2] and 2 in test [3]. The results for the half-inhibitory concentration (IC50) against Acetylcholinesterase and at Cholinesterase were 24.1 µM and 2.51 µM, respectively.
Taken in the same sequence, the figures for `O=C1NC2=C(CNC/C2=C\c2ccc(Br)cc2)C(c2ccc(Br)cc2)N1` (stereo not given) were 2.54, 0.39, 2, 15.9 µM and 6.22 µM.
Taken in the same sequence, the figures for `O=C1NC2=C(CNC/C2=C\c2ccc(Cl)cc2)C(c2ccc(Cl)cc2)N1` (stereo not given) were 2.2, 0.45, 2, 36.8 µM and 16.7 µM.
The like results for `S=C1NC2=C(CNC/C2=C\c2ccc(Cl)cc2Cl)C(c2ccc(Cl)cc2Cl)N1` (stereo not given) were, in that order, 0.67, 1.5, 2, 26.3 µM and 49.8 µM.
Turning to `O=C1NC2=C(CNC/C2=C\c2ccc(Cl)cc2Cl)C(c2ccc(Cl)cc2Cl)N1` (stereo not given), the Ratio IC50 is 1.26 in test [1], 0.79 in test [2] and 2 in test [3]. The IC50 worked out at 29.9 µM against Acetylcholinesterase and 23.5 µM at Cholinesterase.
Taken in the same sequence, the figures for `S=C1NC2=C(CNC/C2=C\c2ccc(Br)cc2)C(c2ccc(Br)cc2)N1` (stereo not given) were 7.2, 0.14, 12, 11.9 µM and 1.65 µM.
The like results for `S=C1NC2=C(CNC/C2=C\c2ccc(Cl)cc2)C(c2ccc(Cl)cc2)N1` (stereo not given) were, in that order, 0.35, 2.78, 2, 2.25 µM and 6.26 µM.
The like results for `O=C1NC2=C(CNC/C2=C\c2ccccc2)C(c2ccccc2)N1` (stereo not given) were, in that order, 24, 0.04, 2, 68.7 µM and 2.86 µM.
On to `Fc1ccccc1/C=C1\CNCC2=C1NC(=S)NC2c1ccccc1F` (stereo not given), for which the values for the Ratio IC50 in test [1], in test [2] and in test [3] were 6.21, 0.16 and 2, respectively. Moreover, the IC50 is 40.4 µM on Acetylcholinesterase and 6.5 µM against Cholinesterase.
Turning to `S=C1NC2=C(CNC/C2=C\c2ccccc2Cl)C(c2ccccc2Cl)N1` (stereo not given), the figures for the Ratio IC50 in test [1], in test [2] and in test [3] were 11.1, 0.09 and 2, respectively. The values for the IC50 against Acetylcholinesterase and against Cholinesterase were 32.4 µM and 2.91 µM, respectively.
The like results for `O=C1NC2=C(CNC/C2=C\c2cccc3ccccc23)C(c2cccc3ccccc23)N1` (stereo not given) were, in that order, 2.44, 0.41, 2, 13.2 µM and 5.39 µM.
